The values that follow come from article PMC4651729 (ACS chemical neuroscience, 2015).

Marks after values point to notes of the source that are not given here. A value given as a limit tells only on which side of the number the result lay.

For data set [1], the target named is mouse KOR-1 (Mus musculus, UniProt P33534). As to the kind of experiment: [125I]BNtxA competition binding, CHO cell membranes, KOR-1. The following applies: for selectivity for KOR-1 over 6TM/E11 sites: ratio of Ki; for Ki: read-out: Ki KOR-1, [125I]BNtxA 0.1 nM, CHO membranes, mouse KOR-1; for fold higher KOR-1 affinity than corresponding 14-OH-epoxymorphinan analog: 6 vs 19, 16 vs 1, 17 vs 20. An outline of the steps:
(§1)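 Membranes from CHO cells stably expressing the murine receptor clone, with no blockers, were incubated for 90 min at 25 °C in 50 mM potassium phosphate buffer (pH 7.4) with 5 mM MgSO4. Samples were then filtered on glass-fiber filters and washed with ice-cold 50 mM Tris-HCl (pH 7.4). Nonspecific binding was set with levallorphan 8 μM. Ki came from nonlinear regression. The 6TM/E11 comparison used mouse whole-brain membranes with CTAP, U50,488H and DPDPE, each at 200 nM.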

Data set [2] deals with CD1 mice. As to the kind of experiment: radiant heat tail flick analgesia. The following applies: for tail flick analgesia (CI), ED50 / antinociception in vivo (in words): sc; for tail flick analgesia (CI), ED50: 30 min after dosing, mice, 95% CI or ± SEM. Type of data set: in vivo, mouse.
In data set [3] the target is 6TM/E11 (Mus musculus, UniProt P42866). Type of data set: binding. The following applies: for Ki: read-out: Ki 6TM/E11, [125I]BNtxA 0.1 nM, mouse brain, CTAP, DPDPE, U50,488 blockers at 200 nM. An outline of the steps: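 Membrane homogenates of whole brain from wild-type mice. Blockers at 200 nM: CTAP for MOR-1, U50,488H for KOR-1 and DPDPE for DOR-1.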
Data set [4] has as its target mouse MOR-1 (Mus musculus, UniProt P42866). As to the kind of experiment: [125I]BNtxA competition binding, CHO cell membranes, MOR-1. The following applies: for selectivity for MOR-1 over 6TM/E11 sites: ratio of Ki; for Ki: read-out: Ki MOR-1, [125I]BNtxA 0.1 nM, CHO membranes, mouse MOR-1; for fold higher MOR-1 affinity than corresponding 14-OH-epoxymorphinan analog: 6 vs 19, 16 vs 1, 17 vs 20. A digest of the protocol:
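Mouse MOR-1 clone stably expressed in CHO cells; membranes incubated 90 min at 25 °C in 50 mM potassium phosphate buffer, pH 7.4, with 5 mM MgSO4, no blockers. Filtration through glass-fibre filters, three washes with ice-cold 50 mM Tris-HCl, pH 7.4. Nonspecific binding with 8 μM levallorphan, subtracted from total. Ki by nonlinear regression. Protein measured by Lowry method.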

Data set [5] has as its target mouse DOR-1 (Mus musculus, UniProt P32300). As to the kind of experiment: [125I]BNtxA competition binding, CHO cell membranes, DOR-1. The following applies: for selectivity for DOR-1 over 6TM/E11 sites: ratio of Ki; for Ki: read-out: Ki DOR-1, [125I]BNtxA 0.1 nM, CHO membranes, mouse DOR-1; for fold higher DOR-1 affinity than corresponding 14-OH-epoxymorphinan analog: 6 vs 19, 16 vs 1, 17 vs 20. A digest of the protocol: as §1

In data set [6] the test system is CD1 mice. The following applies: cited from earlier work.
Data set [7] has as its system mice. The experiment in a line: conditioned place preference/aversion. Type of data set: in vivo, mouse. The following applies: 2 days; 16 1 mg/kg sc, morphine 10 mg/kg ip, U50,488 30 mg/kg ip, cocaine 10 mg/kg sc.

With `O=C(N[C@@H]1C=C[C@H]2[C@H]3Cc4ccc(O)c5c4[C@@]2(CCN3CCc2ccccc2)[C@H]1O5)c1cccc(I)c1` [Compound 15, 17-Phenethyl-3-hydroxy-4,5α-epoxy-7,8-en-6-β-[(3′-iodo)-benzamido]-morphinan], in data set [1], the “selectivity for KOR-1 over 6TM/E11 sites” value is on record as 100 fold and the Ki came to 140 ± 22 pM. The “tail flick analgesia (CI), ED50” value in data set [2] is listed as 1.3 (1.03, 2.2) mg/kg. Moreover, the “fold higher analgesic potency than morphine” value in data set [2] (tail flick, systemic (sc)) is ~ 3 fold. Besides, the Ki in data set [3] came out at 14000 ± 3200 pM. In data set [4], the “selectivity for MOR-1 over 6TM/E11 sites” value amounted to 159 fold and the Ki was found to be 88 ± 28 pM. In data set [5], the “selectivity for DOR-1 over 6TM/E11 sites” value is on record as 108 fold and the Ki worked out at 130 ± 32 pM.

Turning to `O=C(N[C@@H]1CC[C@@]2(O)[C@H]3Cc4ccc(O)c5c4[C@@]2(CCN3CC2CC2)[C@H]1O5)c1cccc(I)c1` [Compound 1, 3-Iodobenzoyl-β-naltrexamine, reference compound], the Ki worked out at 30 ± 1 pM in data set [1], 160 ± 40 pM in data set [3], 110 ± 20 pM in data set [4] and 240 ± 50 pM in data set [5]. Besides, the “tail flick analgesia (CI), ED50” value in data set [2] is 0.39 (0.15, 0.58) mg/kg. The “antinociception ED50” value in data set [6] (introduction) is 0.39 mg/kg.

Consider `C=CCN1CC[C@]23c4c5ccc(O)c4O[C@H]2[C@H](NC(=O)c2cccc(I)c2)C=C[C@H]3[C@H]1C5` [Compound 17, 17-Allyl-3-hydroxy-4,5α-epoxy-7,8-en-6-β-[(3′-iodo)benzamido]-morphinan], for which, in data set [1], the “fold higher KOR-1 affinity than corresponding 14-OH-epoxymorphinan analog” value was 3.6 fold, the “selectivity for KOR-1 over 6TM/E11 sites” value came out at 35 fold and the Ki amounted to 22 ± 4.3 pM. Further, the “tail flick analgesia (CI), ED50” value in data set [2] is 0.53 (0.45, 0.59) mg/kg. Also, in data set [2] (tail flick), the “antinociception in vivo (in words)” value is “equipotent to both 1 and 20”. The “fold lower 6TM/E11 affinity than 1” value in data set [3] (compared with 1) is listed as 4.9 fold. Moreover, the “fold lower 6TM/E11 affinity than 20” value in data set [3] (compared with 20) is 3.1 fold. In addition, in data set [3], the Ki was 780 ± 100 pM. Moreover, in data set [4], the “fold higher MOR-1 affinity than corresponding 14-OH-epoxymorphinan analog” value amounted to 6.5 fold, the “selectivity for MOR-1 over 6TM/E11 sites” value came out at 23 fold and the Ki was 34 ± 6 pM. Also, in data set [5], the “fold higher DOR-1 affinity than corresponding 14-OH-epoxymorphinan analog” value worked out at 6.7 fold, the “selectivity for DOR-1 over 6TM/E11 sites” value came out at 2 fold and the Ki amounted to 390 ± 4.1 pM.

In the case of `CN1CC[C@]23c4c5ccc(O)c4O[C@H]2[C@@H](O)C=C[C@H]3[C@H]1C5` [morphine, reference compound], in data set [7], the “place conditioning response to drug alone” value is given as “significant conditioned place preference”. Besides, the “tail flick analgesia, ED50” value in data set [6] is 4.96 ± 0.96^f mg/kg.

`CN1CC[C@]23c4c5ccc(O)c4O[C@H]2[C@H](NC(=O)c2cccc(I)c2)C=C[C@H]3[C@H]1C5` [Compound 6, 17-Methyl-3-hydroxy-4,5α-epoxy-7,8-en-6-β-[(3′-iodo)-benzamido]-morphinan]: in data set [1], the “fold higher KOR-1 affinity than corresponding 14-OH-epoxymorphinan analog” value turned out to be 224 fold and the Ki worked out at 210 ± 46 pM. The “tail flick analgesia (CI), ED50” value in data set [2] is 6.31 (4.6, 8.5) mg/kg. Further, the “antinociception in vivo (in words)” value in data set [2] (tail flick) is “potent antinociception”. Also, in data set [3], the Ki was 27000 ± 18000 pM. Moreover, in data set [4], the “fold higher MOR-1 affinity than corresponding 14-OH-epoxymorphinan analog” value was 26 fold and the Ki stood at 37 ± 5.1 pM. Also, in data set [5], the “fold higher DOR-1 affinity than corresponding 14-OH-epoxymorphinan analog” value came to 3 fold and the Ki stood at 880 ± 80 pM.

Consider `COc1ccc2c3c1O[C@H]1[C@H](NC(=O)c4cccc(I)c4)C=C[C@H]4[C@@H](C2)N(C)CC[C@@]341` [Compound 5, 17-Methyl-3-methoxy-4,5α-epoxy-7,8-en-6-β-[(3′-iodo)-benzamido]-morphinan], for which the Ki in data set [1] was found to be 10000 ± 3500 pM; in data set [3], 61000 ± 7700 pM; in data set [4] it was 1200 ± 480 pM; in data set [5] it was 49000 ± 6400 pM. In data set [2], the “tail flick analgesia (CI), ED50” value is on record as above 10 mg/kg.

Turning to `COC(=O)[C@H]1[C@@H](OC(=O)c2ccccc2)C[C@@H]2CC[C@H]1N2C` [cocaine, reference compound], the “place conditioning response to drug alone” value in data set [7] is listed as “significant place preference”.
